Compound activity from PubChem BioAssay.
In the library only some 6.1% were active in any assay of this set; here they are far more common.
DAT uptake mod – changed hDAT dopamine uptake under cocaine IC80, either direction, primary screen, cocaine antagonist project, cell-based, LLC-PK1 hDAT, [14C]-dopamine uptake, MLSMR | 110,000 compounds, 1.3% hits | Sodium-dependent dopamine transporter (Homo sapiens), Q01959 | AID 449768, 2010 | B-score at 10 µM | LLC-PK1 hDAT cells, [14C]-dopamine uptake with cocaine IC80; actives deviate in either direction;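 active = Z score or B-score, a plate-position-corrected score, falls beyond the plate's 99.7% confidence bounds, in either direction; inactive = both scores lie inside the 99.7% bounds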;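 also: scored against the spread of the other compound wells on the same plate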
Target sequence (Q01959 whole entry, looked up): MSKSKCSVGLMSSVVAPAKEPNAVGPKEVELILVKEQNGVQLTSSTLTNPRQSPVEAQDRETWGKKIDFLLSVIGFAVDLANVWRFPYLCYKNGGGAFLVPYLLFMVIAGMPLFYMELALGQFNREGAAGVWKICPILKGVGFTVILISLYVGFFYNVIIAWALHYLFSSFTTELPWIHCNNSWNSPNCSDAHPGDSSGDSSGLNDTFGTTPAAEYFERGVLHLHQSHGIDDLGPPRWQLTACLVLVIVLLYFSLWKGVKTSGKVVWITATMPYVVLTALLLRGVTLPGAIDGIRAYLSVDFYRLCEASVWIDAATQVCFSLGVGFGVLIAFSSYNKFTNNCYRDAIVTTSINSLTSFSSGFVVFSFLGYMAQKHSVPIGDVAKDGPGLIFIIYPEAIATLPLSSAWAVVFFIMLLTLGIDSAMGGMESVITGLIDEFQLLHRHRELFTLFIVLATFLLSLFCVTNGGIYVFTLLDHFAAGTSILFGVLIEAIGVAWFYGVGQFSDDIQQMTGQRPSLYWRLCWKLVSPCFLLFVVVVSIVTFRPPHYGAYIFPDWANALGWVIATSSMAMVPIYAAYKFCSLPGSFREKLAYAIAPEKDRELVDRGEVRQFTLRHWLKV
RAM inhibit – inhibitors of the yeast RAM network, primary screen, dse1pr::URA3 reporter, 5-FOA selection | S. cerevisiae dse1pr::URA3 reporter, 5-FOA growth OD615, 2 d; analog-sensitive cbk1-as2 kinase mutant strain | inhibition, % at 50 µM | 190,000 compounds, 1.8% hits | AID 868, 2007;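 active = inhibition above a set limit, 3 SD over mean compound inhibition, cut at about 8.4% in these data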;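 also: 0% = DMSO-only wells with no growth and 100% = 10 µM 1-NA-PP1 full growth; inhibition rescues growth on 5-FOA so higher OD means more RAM inhibition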
Yeast life ext – compounds extending yeast replicative lifespan, primary screen, S. cerevisiae, OD615; S. cerevisiae growth with nicotinamide; deaD strain in restrictive glucose medium; inhibition of the nicotinamide effect, % at 10 µM; 130,000 compounds, 0.68% hits; AID 775, 2007;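 active = inhibition above a set limit, placed 3 SD over the median of all compounds, cut at about 26% in these data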;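 also: 0% = nicotinamide-treated wells and 100% = cells grown without nicotinamide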
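assay system = DeaD-strain S. cerevisiae | measured by = absorbance at 615 nm | probe or stimulus = nicotinamide 1.5 mM | buffer or medium = CSMM-D glucose medium, restrictive | times = 48 h at 30 °C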
Measles CPE – compounds protecting cells from measles virus cytopathic effect, primary screen, measles RdRp inhibitor project, single point, MLSMR library, absorbance; 140,000 compounds, 1.5% hits; protection (pct of control), % at 4 µM; Measles virus-infected cells, CPE protection; in the data active = protection mostly above about 24%, no sharp cut-off; inactive = mostly below about 26%
Yeast growth inh – growth inhibitors of yeast BB579 in restrictive medium, primary screen, yeast lifespan-shortening project, S. cerevisiae; inhibition, % at 10 µM; OD615, 48 h; 140,000 compounds, 0.51% hits;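 active = inhibition above a set limit, 3 SD over the mean compound inhibition, cut at about 44% in these data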
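Test system: Saccharomyces cerevisiae DeaD strain BB579, replicative lifespan model yeast | Buffer or medium: Restrictive CSMM-D medium | Doses: One dose, 10 µM compound with 0.25% DMSO | Incubation: 48 h exposure, 30 °C | Detection: Culture absorbance at 615 nm | Control set: Amphotericin B at 10 µg/mL as positive control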
WT yeast gro inh – growth inhibition of WT strain, primary screen, mitochondrial fusion inhibitor project, WT and mutant strains, chemical genetic; mitochondrial fusion phenotypic screen; inhibition, % at 10 µM; 190,000 compounds, 2.1% hits; in the data active = inhibition above about 58%; tested in S. cerevisiae
* marks the source's active call; other numbers are inactive results; . = no result given.

SMILES	DAT uptake mod	RAM inhibit	Yeast life ext	Measles CPE	Yeast growth inh	WT yeast gro inh
COc1ccc(C2=NN(C(=O)/C=C/c3ccccc3)C(c3ccccc3)C2)c(OC(C)=O)c1 (stereo not given)	.	7	6	15	-47	37
CC(C)CSC1=NSC2=NC(=O)/C(=C\c3ccccc3)C(=N)N12	.	6	.	.	.	8
Clc1cccc2c1CCN(Cc1nc(-c3cnccn3)no1)C2	.	1	.	.	.	-13
Cc1ccccc1OCCCN1C(=O)C(=O)c2cccc(C)c21	.	-1	-16	18	83*	15
c1ccc(OCc2nn3c(-c4ccncc4)nnc3s2)cc1	0.57	1	-10	3	-19	-29
O=C(COC(=O)c1ccccc1Cl)NC(=O)NCc1ccccc1	.	2	-4	68*	-2	-9
CCCn1nnnc1-c1cccc(Cl)c1	-0.43	3	-10	61*	-28	.
O=C(NC1=NCCS1)c1cc(-c2cccnc2)nc2ccccc12	.	0	.	.	.	-10
Cc1ccc2nc(-c3ccc(NS(=O)(=O)c4ccc(F)c(F)c4)cc3)sc2c1	.	5	-7	7	68*	92
O=c1cnn([C@@H]2O[C@H](CO)[C@@H](O)[C@H]2O)c(=O)[nH]1	0.00096	0	12	39	44*	-1
C/C(CCC(=O)OC[C@H]1O[C@H](C#Cc2ccccc2)C=C[C@@H]1Oc1ccc(C)cc1)=N\O[C@@H](C)CN1CCCCc2nc(C)c(C)cc21	.	1	2	6	-38	20
NNC(=O)c1ccc(COc2cccc3ccccc23)cc1	.	-1	-8	7	90*	73*
CC(C)N1CCN(CC#Cc2ccccc2)CC1CCO (stereo not given)	.	4	.	.	.	1
Cc1ccc(-c2csc(=S)[nH]2)cc1	.	-1	.	.	.	55
Cc1nc(CSc2ccc(Cl)cc2)cc(NCc2ccccc2)n1	0.31	3	-5	3	-34	54
O=C(NC(Cc1c[nH]c2ccccc12)C(=O)O)c1ccco1 (stereo not given)	-9.5*	0	-9	7	-41	-4
Cc1ccc(Cn2c(CCNc3nc(-c4ccc(Cl)c([N+](=O)[O-])c4)cs3)nc3cc(C(=O)NCCCO)ccc32)cc1	0.035	.	.	.	.	.
Cc1ccc(N(C(=O)NC2CCCCC2)C2=NCCCCC2)cc1	.	1	5	8	-1	-1
COc1cc(NC(=O)Nc2ccccc2OC)c(OC)cc1NC(=O)CN1CCCCC1	1.2	1	-25	2	-4	1
CC1CCN(c2ccccc2NC(=S)NC(=O)C(C)(C)C)CC1	.	3	.	.	.	78*
Cc1nc(SCc2ccc([N+](=O)[O-])cc2)nc2ccccc12	0.42	9.5*	-13	15	2	12
COc1cc(NC(=O)c2ccnnc2)cc(C(=O)Nc2cccc(C(F)(F)F)c2)c1	3.3*	.	.	.	.	.
COc1ccc(/C=C2/C(=O)N(c3nc4ccccc4s3)N=C2CSc2ccc(Cl)cc2)cc1	.	6	7	21	-18	2
O=C(Nc1cccc(N=Cc2cc(Br)cc(Br)c2O)c1)c1ccco1	.	-1	-10	11	100*	33
Cc1ccc(-n2c(-c3ccco3)n[nH]c2=S)cc1	.	1	.	.	.	3
SMILES	DAT uptake mod	RAM inhibit	Yeast life ext	Measles CPE	Yeast growth inh	WT yeast gro inh
Cc1ccc(-c2cc3ccccc3nc2N2CCCC2)cc1	-1.3	0	-9	12	-29	56
O=C(Nc1nc2ccccc2n1CCOc1ccc(Cl)cc1)c1ccco1	-0.7	1	-9	40*	9	70*
NS(=O)(=O)c1ccc(CCNC(=O)c2cc(-c3ccccn3)nc3ccc(Br)cc23)cc1	.	7	.	.	.	11
O=C(NCCc1ccc(Cl)cc1)C1CCN(S(=O)(=O)c2cccc3nonc23)CC1	-2.2*	3	2	7	-70	13
COCCCn1nnnc1SCC(=O)N1c2ccccc2CC1C (stereo not given)	.	1	.	.	.	-9
Cc1ccc(C(=O)N/N=C2\SCC(=O)N2c2cc(C)ccc2C)cc1	1.1	1	.	12	-6	2
O=C(O)c1cnc(-c2ccccc2)nc1Oc1ccc(Cl)cc1	.	3	.	.	.	-16
Cc1cccc(NC(=O)C2CCCN(C(=O)Nc3ccccc3)C2)c1C (stereo not given)	1.4	3	2	4	-33	-36
COc1ccccc1N1CCN(C(=O)c2c(-c3ccccc3Cl)noc2C)CC1	-0.2	1	-7	3	-19	30
CCOC(=O)c1c(NC(=O)c2ccc(Cl)cc2)csc1C	.	5	-3	10	-11	3
Cc1ccc(S(=O)(=O)N2CCC(=O)N(C(COCc3cccc(Cl)c3)C(C)C)CC2)cc1 (stereo not given)	-0.051	8.6*	4	15	-34	22
CC1CCN(CC(=O)Nc2cccc(C(=O)Nc3cccc(C(F)(F)F)c3)c2)CC1	.	0	0	5	3	15
COc1ccc(-n2c(COc3ccc(C)cc3)nnc2SCc2ccc(C#N)cc2)cc1	0.88	9.6*	0	5	-71	21
CSc1ccccc1Sc1cc(C(=O)O)c2ccccc2n1	.	-1	-1	.	-4	1
Cc1[nH][nH]c(=O)c1C(c1c(C)[nH][nH]c1=O)c1cn(Cc2ccc(Cl)c(Cl)c2)c2ccccc12	.	3	8	24	-12	71*
Cc1nn(Cc2ccc(C(=O)Nc3ccccc3C(F)(F)F)o2)c(C)c1Br	-0.29	0	17	2	-30	36
CC(C)(C)c1ccc(NC(=O)COC(=O)c2ccc([N+](=O)[O-])s2)cc1	.	-2	-11	4	100*	92*
Cc1ccc(/C=N/NC(=O)NC2CCCCC2)o1	.	-1	.	.	.	-5
O=C1Nc2ccc(Cl)cc2C12Nc1ccccc1-c1nnc(SCc3ccccc3F)nc1O2 (stereo not given)	.	4	2	4	-1	69*
O=C(N/N=C/c1ccc[nH]1)c1cc(-c2ccc(Cl)cc2)nc2ccccc12	.	2	.	.	.	69*
Cc1cc(OCC(=O)Nc2ccncc2)cc(C)c1Br	0.58	0	-17	6	-18	74*
Nc1ccc(O)cc1C(=O)OCC(=O)c1ccc(C2CCCCC2)cc1	.	10*	8	3	-44	-11
Cc1ccc(C(=O)Nc2nc(=O)[nH]s2)cc1	.	2	.	.	.	-11
COC(=O)[C@@H](NC(=O)Nc1ccc(OC(F)(F)F)cc1)C(C)C	-0.0011	2	-9	7	-33	7
O=C(NCc1cccnc1)C1CCCCN1S(=O)(=O)c1ccc(F)cc1 (stereo not given)	-0.11	0	1	19*	-26	-25
O=C(CSc1nc(-c2ccccc2)c(-c2ccccc2)[nH]1)N1CCN(S(=O)(=O)c2ccccc2)CC1	0.25	2	-3	28*	-17	8
CCn1c(COc2ccccc2C)nnc1SCC(=O)N1CCN(c2ccccc2)CC1	1.4	-2	-16	4	-8	9
COc1ccc(OC)c(NC(=O)COC(=O)/C=C/c2ccccc2Cl)c1	.	10*	0	9	-46	-4
